In the library only some 2.3% were active in any assay of this set; here they are far more common.
MEKK2 mut-MEK5 – signal of MEK5 binding to mutant human MEKK2 PB1 domain; AID 1530; bead flow cytometry, Alexa488-MEK5 binding to MEKK2 mutant; 0.35% of 290,000 active; percent response, % at 10 µM; in the data active = percent response above about 24%, passing the limit was not always enough
MEKK3 PB1 HTS – modulators (inhibitors or enhancers) of MEK5 binding to human MEKK3 PB1 domain; binding response (% of control), % at 10 µM; Q99759; 1.4% of 290,000 active; bead-based flow cytometry, Alexa488-MEK5 binding to MEKK3; actives lie on both sides; 0 = blocked by unlabeled MEK5, 100 = vehicle;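 active = binding response more than 3 SD above or below the average of its plate-row segment, actives on both sides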;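 also: Alexa488 bead fluorescence after subtracting the streptavidin-only scavenger bead signal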
Target sequence (Q99759 whole entry, looked up, the tested form may be a part): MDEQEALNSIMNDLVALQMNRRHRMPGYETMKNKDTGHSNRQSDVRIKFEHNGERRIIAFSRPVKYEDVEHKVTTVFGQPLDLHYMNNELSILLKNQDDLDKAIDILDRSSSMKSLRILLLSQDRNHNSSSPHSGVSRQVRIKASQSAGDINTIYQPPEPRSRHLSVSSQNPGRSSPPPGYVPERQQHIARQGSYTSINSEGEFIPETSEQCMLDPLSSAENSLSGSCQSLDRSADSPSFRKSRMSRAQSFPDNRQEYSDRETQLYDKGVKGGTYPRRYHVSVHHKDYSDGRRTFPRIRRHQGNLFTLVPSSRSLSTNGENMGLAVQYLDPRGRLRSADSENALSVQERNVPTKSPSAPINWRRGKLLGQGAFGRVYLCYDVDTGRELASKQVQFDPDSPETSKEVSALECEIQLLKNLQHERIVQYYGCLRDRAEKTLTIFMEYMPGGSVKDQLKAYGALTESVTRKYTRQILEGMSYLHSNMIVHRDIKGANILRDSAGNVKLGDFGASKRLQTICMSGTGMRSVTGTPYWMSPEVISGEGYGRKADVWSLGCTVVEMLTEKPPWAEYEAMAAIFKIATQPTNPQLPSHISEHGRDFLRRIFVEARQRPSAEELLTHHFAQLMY
ABCB1 block – blocks JC-1 efflux by human ABCB1 transporter; CCRF-Adr cells, flow cytometry; P08183; 0.067% of 190,000 active; inhibition, % at 6.6 µM; in the data active = inhibition above about 40%;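 also: 0% = vehicle and 100% = reference inhibitor; higher value means more JC-1 retained so stronger ABCB1 efflux block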
MEKK2 WT-MEK5 – raises or lowers MEK5 binding to wildtype human MEKK2 PB1 domain | bead flow cytometry, Alexa488-MEK5 binding to MEKK2 WT; actives lie on both sides | binding response (% of control), % at 10 µM | AID 1531 | 1.1% of 290,000 active; in the data active = binding response below about 67% or above about 130%
ABCG2 block – inhibitors of human ABCG2 transporter, ABCB1 counter-screen; 0.1% of 190,000 active; AID 1325; inhibition, % at 6.6 µM; IgMXP3 cells, JC-1 efflux, flow cytometry; Q9UNQ0;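 active = inhibition above 80%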;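 also: 0% = DMSO and 100% = nicardipine control wells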
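test system = two drug-resistant human cell lines, ABCG2 and ABCB1 | amount = 3 million cells/mL final, two lines in 1:1 ratio | reagent = JC-1 transporter substrate | doses = one concentration, 6.6 µM final | incubation = 10 min at 25 °C | signal = flow cytometric JC-1 green MFI at 530 nm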
MEKK2wt confirm – raises or lowers MEK5 binding to wildtype human MEKK2, retest; shares compounds with MEKK3 PB1 HTS; bead flow cytometry, Alexa488-MEK5 binding to MEKK2 WT; actives lie on both sides; binding response (% of control), % at 10 µM; 2.4% of 5,900 active; in the data active = binding response below about 16% or above about 210%; inactive = in between
MEKK2mut confirm – signal of MEK5 binding to mutant human MEKK2, retest | shares compounds with MEKK3 PB1 HTS | bead flow cytometry, Alexa488-MEK5 binding to MEKK2 mutant | percent response, % at 10 µM | 2% of 5,900 active | AID 1893; in the data active = percent response mostly above about 71%, no sharp cut-off; inactive = mostly below about 38%;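 also: higher means compound restores mutant binding toward wildtype level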
MEKK3 confirm – MEKK3-MEK5 PB1 inhibition, single concentration confirmation. AID 1894. bead flow cytometry, Alexa488-MEK5 binding to MEKK3; hits give low values. 1.8% of 5,900 active. binding response (% of control), % at 10 µM. shares compounds with MEKK3 PB1 HTS;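 active = binding response below 72% of control, or above a set upper limit, though filed actives all read lower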;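 also: 100% = DMSO only wells and 0% = binding blocked by excess unlabeled MEK5; lower values mean stronger disruption of MEK5 binding to MEKK3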
Starred values were filed as active, the others as inactive; [ ] = remark or other dose.

What do the screens show for `CCOC(=O)c1c(NC(=O)CCN2CCOCC2)sc2c1CC(C)(C)OC2`?
MEKK2 mut-MEK5: 8; MEKK3 PB1 HTS: 113; ABCB1 block: 1; MEKK2 WT-MEK5: 114; ABCG2 block: 4

What do the screens show for `NNc1nc2cc3c(cc2s1)OCCO3`?
MEKK2 mut-MEK5: 4; MEKK3 PB1 HTS: 101; MEKK2 WT-MEK5: 103

Results for CC(C(=O)Nc1ccc(N2CCOCC2)cc1)N1C(=O)c2ccccc2C1=O (configuration not stated) ?
MEKK2 mut-MEK5: -1; MEKK3 PB1 HTS: 93; ABCB1 block: 1; MEKK2 WT-MEK5: 95; ABCG2 block: 2

Results for CCNc1ccc2noc3c2c1C(=O)c1ccccc1-3 ?
MEKK2 mut-MEK5: 1; MEKK3 PB1 HTS: 32*[inhibitor]; ABCB1 block: 1; MEKK2 WT-MEK5: 30*[inhibitor]; ABCG2 block: 1; MEKK2wt confirm: 52; MEKK2mut confirm: -14; MEKK3 confirm: 56*

What do the screens show for `Fc1ccc(CSc2ccc(-c3ccc4c(c3)OCO4)nn2)cc1`?
MEKK2 mut-MEK5: 0; MEKK3 PB1 HTS: 135*; ABCB1 block: 0; MEKK2 WT-MEK5: 105; ABCG2 block: -8; MEKK2wt confirm: 105; MEKK2mut confirm: 7; MEKK3 confirm: 104

Results for CC(C)CCNCC(O)CON=C1c2ccccc2-c2ccccc21 (configuration not stated) ?
MEKK2 mut-MEK5: 2; MEKK3 PB1 HTS: 98; ABCB1 block: 1; MEKK2 WT-MEK5: 161*; ABCG2 block: -1; MEKK2wt confirm: 144; MEKK2mut confirm: 21; MEKK3 confirm: 104

What do the screens show for `CCCNC(=O)CSc1n[nH]c(=O)n1CCc1ccccc1`?
MEKK2 mut-MEK5: -3; MEKK3 PB1 HTS: 100; MEKK2 WT-MEK5: 106

Results for NC(=O)c1ccccc1NC(=O)c1ccc2c(c1)OCO2 ?
MEKK2 mut-MEK5: -4; MEKK3 PB1 HTS: 103; MEKK2 WT-MEK5: 101

Results for CC(=O)c1ccc(C(=O)N2CCCC(N3CCN(c4ccc(F)cc4)CC3)C2)s1 (configuration not stated) ?
MEKK2 mut-MEK5: -4; MEKK3 PB1 HTS: 98; MEKK2 WT-MEK5: 102

What do the screens show for `O=C(/C=C/c1cccc([N+](=O)[O-])c1)OCC1CCCO1` (configuration not stated)?
MEKK2 mut-MEK5: 2; MEKK3 PB1 HTS: 103; MEKK2 WT-MEK5: 106

How did Cc1ccc(C2=NN(S(=O)(=O)c3ccccc3)C(c3ccccc3O)C2)cc1 (configuration not stated) do in these assays?
MEKK2 mut-MEK5: 161*; MEKK3 PB1 HTS: 14*[inhibitor]; ABCB1 block: 1; ABCG2 block: 4; MEKK2wt confirm: 88; MEKK2mut confirm: -7; MEKK3 confirm: 88

How did CCCCCCN=CC1=C(O)CC(C)(C)CC1=O do in these assays?
MEKK2 mut-MEK5: -32; MEKK3 PB1 HTS: 0.0*[inhibitor]; ABCB1 block: 0; MEKK2 WT-MEK5: 0.0*[inhibitor]; ABCG2 block: -1; MEKK2wt confirm: 99; MEKK2mut confirm: -3; MEKK3 confirm: 93

Results for CCCOc1ccc(C(=O)CCC(=O)OCC(=O)Nc2ccc(Oc3ccccc3)cc2)cc1 ?
MEKK2 mut-MEK5: 71*; MEKK3 PB1 HTS: 110; ABCB1 block: 1; MEKK2 WT-MEK5: 147*; ABCG2 block: 8; MEKK2wt confirm: 112; MEKK2mut confirm: 3; MEKK3 confirm: 108

How did Cc1cc(OCCCCN2C(=O)NC(C)(C)C2=O)ccc1[N+](=O)[O-] do in these assays?
MEKK2 mut-MEK5: -2; MEKK3 PB1 HTS: 99; ABCB1 block: 1; MEKK2 WT-MEK5: 97; ABCG2 block: 12

Results for CCCOc1cccc(C(=O)NC(=S)Nc2ccc(N3CCN(C)CC3)cc2)c1 ?
MEKK2 mut-MEK5: 46; MEKK3 PB1 HTS: 103; ABCB1 block: 1; MEKK2 WT-MEK5: 152*; ABCG2 block: 4; MEKK2wt confirm: 147; MEKK2mut confirm: 12; MEKK3 confirm: 106

How did COC(=O)C1=C(C)N(Cc2ccccc2)C(=S)N[C@H]1c1cccc(F)c1 do in these assays?
MEKK2 mut-MEK5: -1; MEKK3 PB1 HTS: 100; MEKK2 WT-MEK5: 98

How did COc1ccc(C(=O)N/C(=C\c2cc(OC)c(OC)cc2[N+](=O)[O-])C(=O)NCC(=O)O)cc1 do in these assays?
MEKK2 mut-MEK5: -2; MEKK3 PB1 HTS: 104; ABCB1 block: 0; MEKK2 WT-MEK5: 98; ABCG2 block: 1

Results for COc1cccc(-c2ocnc2C(=O)Nc2ccc(N3CCOCC3)cc2N2CCOCC2)c1 ?
MEKK2 mut-MEK5: -3; MEKK3 PB1 HTS: 96; MEKK2 WT-MEK5: 98

Results for OC(CNCCc1ccccc1)COc1ccc(OCC(O)CNCCc2ccccc2)cc1 (configuration not stated) ?
MEKK2 mut-MEK5: 40; MEKK3 PB1 HTS: 98; MEKK2 WT-MEK5: 172*; MEKK2wt confirm: 172; MEKK2mut confirm: 39; MEKK3 confirm: 107

How did Cc1cccc2sc(N(CCCN(C)C)C(=O)c3ccco3)nc12 do in these assays?
MEKK2 mut-MEK5: 6; MEKK3 PB1 HTS: 101; ABCB1 block: 1; MEKK2 WT-MEK5: 110; ABCG2 block: 6

How did COc1ccc(C)cc1NC(=O)CCNC(=O)Cn1cnc2ccccc2c1=O do in these assays?
MEKK2 mut-MEK5: 3; MEKK3 PB1 HTS: 99; MEKK2 WT-MEK5: 98

How did Clc1ccccc1CNCC1CCCO1 (configuration not stated) do in these assays?
MEKK2 mut-MEK5: 27*; MEKK3 PB1 HTS: 108; MEKK2 WT-MEK5: 110; MEKK2wt confirm: 104; MEKK2mut confirm: 5; MEKK3 confirm: 104

Results for O=C(OCCN1CCOCC1)c1ccc(Cl)cc1Cl ?
MEKK2 mut-MEK5: 13; MEKK3 PB1 HTS: 103; MEKK2 WT-MEK5: 105

Results for S=C(NCc1ccco1)N1CCN(c2ccc(Cl)cc2)CC1 ?
MEKK2 mut-MEK5: 1; MEKK3 PB1 HTS: 98; ABCB1 block: 0; MEKK2 WT-MEK5: 100; ABCG2 block: 18

Results for COc1ccc2c(c1)c(C(=O)N/N=C/c1ccc(OC)c(OC)c1)c(C)n2C ?
MEKK2 mut-MEK5: 0; MEKK3 PB1 HTS: 152*; ABCB1 block: 3; MEKK2 WT-MEK5: 108; ABCG2 block: 15; MEKK2wt confirm: 97; MEKK2mut confirm: -8; MEKK3 confirm: 97

Assay outcomes as filed in PubChem BioAssay.
